# Screening data from PubChem.
# Most compounds without a hit are left out; they make up all but 2% or so of the library.
# PKD1 inh: blocks activity of human protein kinase D1; inhibition, % (no concentration beside the values); actives 0.056% (n = 200,000); PKD1 kinase fluorescence polarization assay
# EBV gp42 inh: EBV gp42 inhibition; Fluorescence polarization binding assay, mP read-out; AID 1085; inhibition, % (tested at 21.74 µM); Q1HVG2; actives 0.42% (n = 220,000)
# RanGTP-Imp inh: inhibitors of RanGTP-importin-beta interaction, primary screen, biochemical, FRET, CFP-Ran, YFP-importin-beta, homogeneous; cell-free CFP-Ran/YFP-importin-beta FRET ratio; inhibition, % (concentration not given with the values); actives 1.1% (n = 300,000); AID 2216;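 active = more than half of the replicate wells show a fall in the fluorescence ratio signal beyond about 16%, limit read from the data, passing the limit was not always enough; inconclusive = exactly half of the replicate wells pass the set limit; inactive = fewer than half of replicates pass the limit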;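 note: 0% = DMSO wells and 100% = Ran loaded with GDP instead of GTP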
# Runt-SMMHC FRET: Runt domain-CBFb-SMMHC interaction inhibition; Q01196+Q13951; Cerulean-Runt/Venus-CBFb-SMMHC FRET ratio 530/480, 1 h; inhibition, % at 20 µM; actives 0.74% (n = 220,000); AID 1434;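 active = mean inhibition across duplicate retests at 20 µM reaching about 50%, limit read from the data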;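 note: 0% = DMSO wells and 100% = wells with excess untagged CBFb-SMMHC; inhibitors lower the FRET ratio by blocking Runt binding to CBFb-SMMHC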
# Target sequence (Q01196 whole entry, looked up, the tested form may be a part): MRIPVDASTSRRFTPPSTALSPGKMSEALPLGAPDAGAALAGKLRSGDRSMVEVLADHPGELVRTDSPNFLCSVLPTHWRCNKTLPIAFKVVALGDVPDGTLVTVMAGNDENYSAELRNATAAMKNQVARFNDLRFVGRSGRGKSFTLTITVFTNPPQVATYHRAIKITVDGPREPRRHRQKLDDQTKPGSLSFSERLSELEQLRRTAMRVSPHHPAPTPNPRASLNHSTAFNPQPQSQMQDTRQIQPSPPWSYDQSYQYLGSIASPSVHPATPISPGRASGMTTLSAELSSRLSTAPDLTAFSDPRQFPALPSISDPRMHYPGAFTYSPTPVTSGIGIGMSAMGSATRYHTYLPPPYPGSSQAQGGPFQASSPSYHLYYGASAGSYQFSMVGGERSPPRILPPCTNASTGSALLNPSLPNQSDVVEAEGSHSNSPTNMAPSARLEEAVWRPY
# Target sequence (Q13951 whole entry, looked up, the tested form may be a part): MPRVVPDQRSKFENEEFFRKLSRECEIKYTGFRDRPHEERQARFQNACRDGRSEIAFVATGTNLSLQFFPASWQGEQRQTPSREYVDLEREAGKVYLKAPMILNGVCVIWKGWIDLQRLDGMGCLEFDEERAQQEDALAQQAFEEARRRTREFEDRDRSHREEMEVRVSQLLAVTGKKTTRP
# Runt-CBFb FRET: blocks binding of human RUNX1 Runt domain to CBFb; Cerulean-Runt/Venus-CBFb FRET ratio 530/480, 1 h; inhibition, % at 20 µM; Q01196+Q13951; actives 0.46% (n = 220,000); AID 1496;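 active = inhibition over about 50% at 20 µM in the single-dose screen, limit read from the data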;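 note: 0% = DMSO wells and 100% = excess unlabeled CBFb competitor control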
#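 Reagent – Venus-CBFb binding partner, 100 nM · Assay system – Cerulean-tagged RUNX1 Runt domain (FRET donor) fusion protein · Input – 100 nM per protein · Incubation – two 1 h room-temperature incubations shielded from light · Measured by – FRET fluorescence · Medium – Tris buffer pH 7.5 with salts and BSA · Benchmarks – unlabeled CBFb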
# MEX-5 binding: C. elegans MEX-5 TCR-2 RNA binding activity | Q9XUB2 | MEX-5/FITC-TCR2 RNA binding, fluorescence polarization; hits give low values | activity score (negative = inhibition of binding), % at 10 µM | actives 0.38% (n = 300,000) | AID 1832;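 active = inhibition past about -25% in most replicates, and total fluorescence under double the plate's negative control median, limit read from the data; inconclusive = replicates evenly split on the limit, or fluorescence at least double controls; inactive = too little inhibition in most replicates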;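 note: 0% = DMSO and -100% = 5 µM competing unlabeled TCR2 RNA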
# An asterisk follows results filed as active; ? = inconclusive; . = not tested or not shown; + = active, no number. Cut-off read from the data, not from the text of the source, unless noted: active = inhibition above about 50%; inactive = the rest.
SMILES,PKD1 inh,EBV gp42 inh,RanGTP-Imp inh,Runt-SMMHC FRET,Runt-CBFb FRET,MEX-5 binding
CC12CCC(=O)C=C1CCC1C2C(=O)CC2(C)C1CC[C@]2(O)C(=O)CO (stereo partly drawn),.,.,3,.,.,-1
CCN(CC)S(=O)(=O)c1ccc(C(=O)OC2CCCCC2CN(C)C)cc1 (stereo not drawn),-10,-25,26*,4,0,-1
CN(C)c1ccc(C2C3C(=O)NC(=O)C3ON2c2ccc(Cl)cc2)cc1 (stereo not drawn),-5,-6,22*,2,6,2
COc1ccc(C(=O)N=c2c(C#N)cc3c(=O)n4cccc(C)c4nc3n2Cc2ccco2)cc1,-4,22,78*,.,70*,-41*
COc1ccc(Cl)cc1NC(=O)CN(C)C(=O)c1cn(-c2ccccc2)nc1-c1cccnc1,.,.,0,.,.,2
Nc1nc(Oc2ccc(F)cc2)c(Br)c(=O)[nH]1,.,.,3,.,.,1
CNS(=O)(=O)c1ccc(CCC(=O)N2CCOCC2)cc1,.,.,4,.,.,-1
COc1ccccc1NC(=O)CCC(=O)OCC(=O)c1ccc(C)c([N+](=O)[O-])c1,.,.,-1,.,.,-1
CCOCCCn1c(=NC(=O)c2cccnc2)c(C(=O)OCC)cc2c(=O)n3ccccc3nc21,-4,-3,119*,42,65*,1
COc1cc(OC)cc(C(=O)NCC(=O)NC(C)c2ccccc2)c1 (stereo not drawn),.,.,3,.,.,1
Cc1ccc(/C=C/C(=O)c2c(C)cc(C)[nH]c2=O)cc1,1,0,3,1,-2,2
Cc1cc(Cl)n2c(nc3ccccc32)c1C#N,-1,-16,?,-17,1,-2
COC(=O)Cc1[nH]nc2c1C(c1c[nH]c3ccccc13)C(C#N)=C(N)O2 (stereo not drawn),0,-8,45*,2,12,-2
N#C/C(=C\c1c[nH]c2ccccc12)C(N)=O,.,-12,7,-1,3,1
OCC(O)CN1CCCC1 (stereo not drawn),.,-6,0,1,2,1
COc1ccc(N(CC(=O)NCc2ccco2)C(=O)CNS(=O)(=O)c2ccc(Cl)cc2)cc1,.,.,-1,.,.,-1
O=C(Nc1cccc(C(F)(F)F)c1)c1ccc2nc(-c3ccco3)c(-c3ccco3)nc2c1,4,-7,47*,-13,1,1
Cc1cc2nc3c(=O)n(CCc4ccccc4)c(=O)[nH]c3nc2cc1N,.,158*,-257,-222,-345,?
CCN1/C(=C/c2ccc3cc(C)ccc3[n+]2C)Sc2ccc3sccc3c21,-3,+,.,.,.,.
CCOc1cccc(=O)c2c(C)n(-c3ccc(C(=O)O)cc3)c(C)c12,8,-2,1,-7,5,-36*
CSc1nc(N)c2c(n1)OC(N)=C(C#N)C2c1cccnc1 (stereo not drawn),0,-7,105*,2,2,-2
Cn1cccc1/C=C1\Cc2ccccc2C1=O,2,-44,75*,33,19,-3
O=C(Nc1c(S(=O)(=O)c2ccc(Cl)cc2)csc1Br)c1ccccc1Cl,.,4,-4,-2,1,1
CCCCCn1c(NC(=O)c2ccco2)c(S(=O)(=O)c2ccc(C)cc2)c2nc3ccccc3nc21,-2,11,80*,147*,10,-2
O=C1c2ccccc2-c2onc3ccc(N4CCCC4)c1c23,2,26,-1,-319,-48,?
SMILES,PKD1 inh,EBV gp42 inh,RanGTP-Imp inh,Runt-SMMHC FRET,Runt-CBFb FRET,MEX-5 binding
O=c1cc(-c2ccccc2)nc2c(-c3ccccc3)c(C(F)(F)F)[nH]n12,.,60*,2,2,2,-2
Nc1nc(N)nc(-c2ccccn2)n1,0,-32,2,4,-1,0
CCOc1ccc(NC(=O)C(CC)n2nc(C)c3c(C)n(-c4ccccc4)nc3c2=O)cc1 (stereo not drawn),.,.,1,.,.,1
O=C(O)CCCN1C(=O)/C(=C/c2ccc(-c3nc4ccccc4s3)o2)SC1=S,1,-39,-2,-2,19,-29*
CCOC(=O)c1cc(-c2ccc(/C=C3/C(=O)NC(=O)C(C#N)=C3C)o2)ccc1Cl,10,106*,-5,-5,17,-6
COc1cccc(C2CN(c3ccc(F)cc3F)N=C2c2cccs2)c1OC (stereo not drawn),-4,-24,?,75,25,2
CCOC(=O)C1CCN(C(=O)CCC(=O)NNc2nc3ccccc3c3nc(C)nn23)CC1,.,.,-2,.,.,-48*
CN(C)S(=O)(=O)c1ccc(N2CCCC2)c(C(=O)Nc2ccccc2Br)c1,.,.,7,.,.,-2
Cn1c(=O)c2c(nc(Br)n2CCSc2ncccn2)n(C)c1=O,-2,-3,25*,-2,0,-1
COc1ccc2c(-c3ccccc3)cc(SCC(N)=O)nc2c1,.,-16,-10,-4,-4,-33*
O=C(NC1CCCC1)C(c1ccncc1)N(C(=O)c1csnn1)C1CCCC1 (stereo not drawn),-1,-9,-1,-1,4,1
Cc1ccccc1C(=O)N1CCC(C(=O)Nc2ccccc2N2CCCC2)CC1,.,.,7,.,.,-1
O=C(CN1CCCCCC1)Nc1cccc([N+](=O)[O-])c1,-1,-13,-1,-2,-1,4
CCN(CC)c1ccc(-c2c(C#N)c(N)nc(OC)c2C#N)cc1,-8,-27,8,99*,33,-4
Cc1cc(N/N=C\c2ccccc2)nc(-c2ccccc2O)n1,-7,14,3,2,3,0
O=c1c2ccccc2c(C=Nc2ccc(O)cc2)c(O)n1Cc1ccccc1,.,-18,33*,-79,-80,-5
O=C(N/N=C/c1ccc2c(c1)OCO2)C(O)c1ccccc1 (stereo not drawn),-6,-22,3,-4,2,2
CN(C)/C=N/C1=C(C#N)C(c2ccc(Br)cc2)c2ccc3ccccc3c2O1 (stereo not drawn),.,.,21*,.,.,1
O=C(COC(=O)CSc1ccc([N+](=O)[O-])cc1)NCCCc1ccccc1,.,.,-3,.,.,1
CCc1cc2c3c(c(=O)oc2cc1O)CCCC3,17,1,?,144*,96*,-1
COc1ccccc1-n1c(SCC(=O)NCC2CCCO2)nc2c([nH]c3ccccc32)c1=O (stereo not drawn),.,.,2,.,.,-1
O=C(NC12CC3CC(CC(C3)C1)C2)c1ccc(=O)oc1,7,-19,-1,-6,-2,2
CC(=O)N(C)c1ccc(N=Nc2c(C)[nH]n(C(N)=S)c2=O)cc1,2,-8,0,-2,0,-32*
C=CCc1cccc(/C=N/NC(=O)c2ccccc2OC)c1O,18,-4,39*,2,2,0
COc1ccccc1C(=O)Oc1ccc2c(c1)O/C(=C\c1ccncc1)C2=O,5,33,-189,-216,-369,-26*
CC(C)CCN1CCN(CC#Cc2ccccc2)CC1CCO (stereo not drawn),-3,-14,1,-1,1,-1
Brc1cccc(/C=N/Nc2nc(N3CCCCC3)nc(N3CCCCC3)n2)c1,-12,-13,-4,.,.,1
